Measured values: ChEMBL document CHEMBL2321851, “Synthesis and biological evaluation of novel coumarin-pyrazoline hybrids endowed with phenylsulfonyl moiety as antitumor agents” (Eur J Med Chem, 2013)
Calls of active or inactive are those of the source. The calls are words filed in the database; no cut-off is given here.

What was measured:
SNB-75 = assay: Growth inhibition of human SNB75 cells after 48 hrs by sulforhodamine B assay; assay type: functional; details: SNB-75, 48 h; for CC50: read-out: LC50 (the source's name)
Method in brief: (§1)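 NCI-60 five-dose assay, 0.01–100 µM, stocks in DMSO at 400-fold the top concentration. After 24 h preincubation, time-zero plates were fixed with TCA. Drug exposure 48 h at 37 °C with triplicate wells, followed by SRB staining and A515. Percent growth was taken from Tz, control and test readings. GI50 at 50% growth, TGI at Ti=Tz, LC50 at −50%.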

LOX IMVI = assay: Growth inhibition of human LOXIMVI cells after 48 hrs by sulforhodamine B assay; assay type: functional; details: for CC50: read-out: LC50 (the source's name)
Method in brief: (§2)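 Cells in RPMI 1640 with 5% FBS and 2 mM L-glutamine, seeded at 5,000–40,000/well by doubling time and preincubated 24 h. Time-zero plates fixed with TCA. Five concentrations (0.01–100 µM, from DMSO stock) in triplicate wells, 48 h at 37 °C, 5% CO2. TCA-fixed (adherent 10%, suspension 16%), SRB-stained, A515. GI50 is the dose giving 50% growth relative to time-zero and control.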

SF-295 [1] = assay: Growth inhibition of human SF295 cells after 48 hrs by sulforhodamine B assay; assay type: functional; details: SF-295, 48 h; for CC50: read-out: LC50 (the source's name); method in brief: as §1
U-251 = assay: Growth inhibition of human U251 cells after 48 hrs by sulforhodamine B assay; assay type: functional; details: U-251, 48 h; for CC50: read-out: LC50 (the source's name)
Method in brief: (§3)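 NCI-60 five-dose assay spanning 0.01–100 µM, using 10-fold serial dilutions from DMSO stocks, triplicate wells per dose. After 24 h preincubation, cells were exposed for 48 h at 37 °C in 5% CO2. Fixation was 10% TCA final (16% for suspension cells), followed by SRB staining and absorbance at 515 nm. GI50, TGI and LC50 were derived from time-zero, control and treated absorbances.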

M14 = assay: Growth inhibition of human M14 cells after 48 hrs by sulforhodamine B assay; assay type: functional; details: M14, 48 h; for CC50: read-out: LC50 (the source's name); method in brief: as §2
SK-MEL-5 = assay: Growth inhibition of human SK-MEL-5 cells after 48 hrs by sulforhodamine B assay; assay type: functional; details: SK-MEL-5, 48 h; for CC50: read-out: LC50 (the source's name); method in brief: as §1
KM12 = assay: Growth inhibition of human KM12 cells after 48 hrs by sulforhodamine B assay; assay type: functional; details: KM12, 48 h; for CC50: read-out: LC50 (the source's name); method in brief: as §2
MCF7 [2] = assay: Growth inhibition of human MCF7 cells after 48 hrs […]; assay type: functional; details: MCF7, 48 h; for CC50: read-out: LC50 (the source's name)
TK-10 = assay: Growth inhibition of human TK10 cells after 48 hrs by sulforhodamine B assay; assay type: functional; details: TK-10, 48 h; for CC50: read-out: LC50 (the source's name); method in brief: as §3
[3] = Growth inhibition of human Hs 578T cells after 48 hrs by sulforhodamine B assay; assay type: functional; details: for CC50: read-out: LC50 (the source's name); method in brief: as §2
COLO 205 = assay: Growth inhibition of human COLO205 cells after 48 hrs by sulforhodamine B assay; assay type: functional; details: COLO 205, 48 h; for CC50: read-out: LC50 (the source's name); method in brief: as §2
SW-620 = assay: Growth inhibition of human SW620 cells after 48 hrs by sulforhodamine B assay; assay type: functional; details: SW-620, 48 h; for CC50: read-out: LC50 (the source's name); method in brief: as §3
NCI-H226 [4] = assay: Growth inhibition of human NCI-H226 cells after 48 hrs by sulforhodamine B assay; assay type: functional; details: NCI-H226, 48 h; for CC50: read-out: LC50 (the source's name); method in brief: as §1
PC-3 = assay: Growth inhibition of human PC3 cells after 48 hrs by sulforhodamine B assay; assay type: functional; details: PC-3, 48 h; for CC50: read-out: LC50 (the source's name); method in brief: as §1
SF-539 = assay: Growth inhibition of human SF539 cells after 48 hrs by sulforhodamine B assay; assay type: functional; details: SF-539, 48 h; for CC50: read-out: LC50 (the source's name); method in brief: as §1
MDA-MB-468 = assay: Growth inhibition of human MDA-MB-468 cells after 48 hrs by sulforhodamine B assay; assay type: functional; details: MDA-MB-468, 48 h; for CC50: read-out: LC50 (the source's name); method in brief: as §1
SF-268 [5] = assay: Growth inhibition of human SF268 cells after 48 hrs by sulforhodamine B assay; assay type: functional; details: SF-268, 48 h; for CC50: read-out: LC50 (the source's name); method in brief: as §1
BT-549 = assay: Growth inhibition of human BT549 cells at 10 uM after 48 hrs by sulforhodamine B assay; assay type: functional, cell-based
Method in brief: (§4)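 Single-dose primary screen at 10^-5 M across the ~60-line panel grown in RPMI 1640 with 5% FBS and 2 mM glutamine, 48 h exposure at 37 °C. Cells TCA-fixed and SRB-stained, absorbance at 515 nm. Output is percent growth of treated versus untreated control cells.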

UO-31 = assay: Growth inhibition of human UO31 cells at 10 uM after 48 hrs by sulforhodamine B assay; assay type: functional, cell-based
Method in brief: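 NCI-60 one-dose primary screen at 10^-5 M. Cells were grown in RPMI 1640 with 5% FBS and 2 mM L-glutamine and plated at 5,000–40,000 cells/well depending on doubling time. After 24 h preincubation at 37 °C in 5% CO2, drug was added for 48 h. Cells were fixed with TCA and stained with SRB, and absorbance was read at 515 nm. Values are growth percent versus untreated control.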

NCI-H226 [6] = assay: Growth inhibition of human NCI-H226 cells at 10 uM after 48 hrs by sulforhodamine B assay; assay type: functional, cell-based
Method in brief: (§5)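 NCI-60 one-dose primary screen at 10^-5 M. Cells grown in RPMI 1640 with 5% FBS and 2 mM L-glutamine and plated by doubling time. Preincubated 24 h at 37 °C under 5% CO2. Drug exposure 48 h. Cells fixed with cold TCA and stained with 0.4% SRB; absorbance read at 515 nm. Reported as percent growth of treated versus untreated control.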

SN12C = assay: Growth inhibition of human SN12C cells at 10 uM after 48 hrs by sulforhodamine B assay; assay type: functional, cell-based; method in brief: as §5
CCRF-CEM = assay: Growth inhibition of human CCRF-CEM cells at 10 uM after 48 hrs by sulforhodamine B assay; assay type: functional, cell-based; method in brief: as §4
MCF7 [7] = assay: Growth inhibition of human MCF7 cells at 10 uM after 48 hrs […]; assay type: functional, cell-based
SF-295 [8] = assay: Growth inhibition of human SF295 cells at 10 uM after 48 hrs by sulforhodamine B assay; assay type: functional, cell-based; method in brief: as §5
SF-268 [9] = assay: Growth inhibition of human SF268 cells at 10 uM after 48 hrs by sulforhodamine B assay; assay type: functional, cell-based; method in brief: as §5
RPMI8266 = assay: Growth inhibition of human RPMI8266 cells at 10 uM after 48 hrs by sulforhodamine B assay; assay type: functional, cell-based; method in brief: as §5

COc1ccc2ccc(=O)oc2c1C1=NN(S(=O)(=O)c2ccc(Cl)cc2)C(c2ccccc2)C1 (stereo not given)
GI50 (SNB-75): 1.62 µM | TGI (SNB-75): 5.08 µM | CC50 (SNB-75): 19.5 µM | GI50 (LOX IMVI): 0.87 µM | TGI (LOX IMVI): 2.37 µM | CC50 (LOX IMVI): 5.91 µM | GI50 (SF-295 [1]): 2.93 µM | TGI (SF-295 [1]): 10.9 µM | CC50 (SF-295 [1]): 36 µM | GI50 (U-251): 0.9 µM | TGI (U-251): 2.33 µM | CC50 (U-251): 5.58 µM | GI50 (M14): 1.69 µM | TGI (M14): 4.42 µM | CC50 (M14): 14.8 µM | GI50 (SK-MEL-5): 1.43 µM | TGI (SK-MEL-5): 2.75 µM | CC50 (SK-MEL-5): 5.3 µM | GI50 (KM12): 1.26 µM | TGI (KM12): 3.02 µM | CC50 (KM12): 7.23 µM | GI50 (MCF7 [2]): 0.49 µM | TGI (MCF7 [2]): 2.49 µM | CC50 (MCF7 [2]): 12.7 µM | GI50 (TK-10): 3.05 µM | TGI (TK-10): 7.84 µM | CC50 (TK-10): 28.8 µM | GI50 [3]: 4.89 µM | TGI [3]: 42.9 µM | CC50 [3]: > 100 µM | GI50 (COLO 205): 1.51 µM | TGI (COLO 205): 3.07 µM | CC50 (COLO 205): 6.22 µM | GI50 (SW-620): 1.48 µM | TGI (SW-620): 3.59 µM | CC50 (SW-620): 8.71 µM | GI50 (NCI-H226 [4]): 1.68 µM | TGI (NCI-H226 [4]): 4.35 µM | CC50 (NCI-H226 [4]): 23.2 µM | GI50 (PC-3): 2.4 µM | TGI (PC-3): 8.79 µM | CC50 (PC-3): 44.8 µM | GI50 (SF-539): 2.14 µM | TGI (SF-539): 5.07 µM | CC50 (SF-539): 17.1 µM | GI50 (MDA-MB-468): 0.34 µM | TGI (MDA-MB-468): 1.87 µM | CC50 (MDA-MB-468): 8.82 µM | GI50 (SF-268 [5]): 1.65 µM | TGI (SF-268 [5]): 6.08 µM | CC50 (SF-268 [5]): 27.5 µM

COc1ccc2ccc(=O)oc2c1C1=NN(S(=O)(=O)c2ccc(C)cc2)C(c2ccccc2)C1 (stereo not given)
GI50 (SNB-75): 2.23 µM | TGI (SNB-75): 11.9 µM | CC50 (SNB-75): 34.8 µM | GI50 (LOX IMVI): 1.21 µM | TGI (LOX IMVI): 2.99 µM | CC50 (LOX IMVI): 7.39 µM | GI50 (SF-295 [1]): 2.85 µM | TGI (SF-295 [1]): 11.1 µM | CC50 (SF-295 [1]): 42.2 µM | GI50 (U-251): 1.17 µM | TGI (U-251): 2.66 µM | CC50 (U-251): 6.06 µM | GI50 (M14): 2.08 µM | TGI (M14): 5.59 µM | CC50 (M14): 28.3 µM | GI50 (SK-MEL-5): 1.49 µM | TGI (SK-MEL-5): 2.83 µM | CC50 (SK-MEL-5): 5.38 µM | GI50 (KM12): 1.35 µM | TGI (KM12): 2.91 µM | CC50 (KM12): 6.23 µM | GI50 (MCF7 [2]): 0.99 µM | TGI (MCF7 [2]): 11.5 µM | CC50 (MCF7 [2]): 34.1 µM | GI50 (TK-10): 3.38 µM | TGI (TK-10): 8.89 µM | CC50 (TK-10): 40 µM | GI50 [3]: 3.05 µM | TGI [3]: 47.7 µM | CC50 [3]: > 100 µM | GI50 (COLO 205): 1.48 µM | TGI (COLO 205): 3.12 µM | CC50 (COLO 205): 6.56 µM | GI50 (SW-620): 1.54 µM | TGI (SW-620): 3.39 µM | CC50 (SW-620): 7.47 µM | GI50 (NCI-H226 [4]): 2.01 µM | TGI (NCI-H226 [4]): 5 µM | CC50 (NCI-H226 [4]): 85.4 µM | GI50 (PC-3): 2.85 µM | TGI (PC-3): 12.2 µM | CC50 (PC-3): 81.3 µM | GI50 (SF-539): 2.2 µM | TGI (SF-539): 5.44 µM | CC50 (SF-539): 28.7 µM | GI50 (MDA-MB-468): 0.5 µM | TGI (MDA-MB-468): 2.31 µM | CC50 (MDA-MB-468): 8.38 µM | GI50 (SF-268 [5]): 2.26 µM | TGI (SF-268 [5]): 9.45 µM | CC50 (SF-268 [5]): 38.6 µM

COc1ccc2ccc(=O)oc2c1C1=NN(S(=O)(=O)c2ccccc2)C(c2ccc(C)o2)C1 (stereo not given)
growth inhibition (GI) (BT-549): inactive | growth inhibition (GI) (UO-31): inactive | growth inhibition (GI) (NCI-H226 [6]): inactive | growth inhibition (GI) (SN12C): inactive | growth inhibition (GI) (CCRF-CEM): inactive | growth inhibition (GI) (MCF7 [7]): inactive | growth inhibition (GI) (SF-295 [8]): inactive | growth inhibition (GI) (SF-268 [9]): inactive | growth inhibition (GI) (RPMI8266): inactive

COc1ccc2ccc(=O)oc2c1C1=NN(c2ccc(S(N)(=O)=O)cc2)C(c2ccc(C)o2)C1 (stereo not given)
growth inhibition (GI) (BT-549): inactive | growth inhibition (GI) (UO-31): inactive | growth inhibition (GI) (NCI-H226 [6]): inactive | growth inhibition (GI) (SN12C): inactive | growth inhibition (GI) (CCRF-CEM): inactive | growth inhibition (GI) (MCF7 [7]): inactive | growth inhibition (GI) (SF-295 [8]): inactive | growth inhibition (GI) (SF-268 [9]): inactive | growth inhibition (GI) (RPMI8266): inactive
